Source: ChEMBL document CHEMBL4321877, “Development of Novel N-hydroxypyridone Derivatives as Potential Anti-Ischemic Stroke Agents” (J Med Chem, 2020)
Calls of active or inactive are those of the source. The rule behind the calls is not given here.

Experiments:
[1] = Solubility of the compound in […] incubated for 24 hrs by HPLC analysis; assay type: physicochemical
[2] = tested on: SH-SY5Y; test: Neuroprotective activity against H2O2-induced cell death in human SH-SY5Y cells assessed as cell viability at 1 to 4 uM preincubated for 2 hrs followed by H2O2-challenge by MTT assay (reference value: 45.73%); assay type: functional
[3] = tested on: Rattus norvegicus; test: Neuroprotective activity in Sprague-Dawley rat model of middle cerebral artery occlusion-induced ischemia-reperfusion injury assessed as infarction volume at 3 mg/kg, iv by TTC staining based assay (reference value: 39%); assay type: functional
How it was run: (§1)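 Male Sprague-Dawley rats under chloral hydrate (400 mg/kg, i.p.); nylon monofilament through the left internal carotid artery occluded the MCA origin for 2 h, then was withdrawn for reperfusion. Drug in 0.9% saline was injected via the tail vein immediately after reperfusion. After 24 h, 2 mm coronal sections were stained with 1% TTC at 37 °C for 15 min and fixed in 4% paraformaldehyde. Infarct % = (normal hemisphere − non-infarcted ischemic hemisphere)/normal hemisphere ×100. n=15-18, mean ± SEM.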

[4] = target: Voltage-gated inwardly rectifying potassium channel KCNH2 (Homo sapiens, UniProt Q12809); test: Inhibition of human ERG stably expressed in CHO cells at -80 mV by automated Qpatch electrophysiological assay; assay type: cell-based
[5] = tested on: SH-SY5Y; test: Cytotoxicity against human SH-SY5Y cells assessed as reduction in cell viability measured after 24 hrs by MTT assay; assay type: cell-based
How it was run: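 SH-SY5Y cells (1:1 MEM/F12, 10% FBS) seeded 3 × 10^4 cells/well, grown 24 h, then exposed without insult for 24 h to 1.56–100 µM or to 1 and 10 µM (DMSO stock diluted in medium). MTT read at 490 nm; viability as % of untreated control.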

[6] = tested on: MRC5; test: Cytotoxicity against human MRC5 cells assessed as reduction in cell viability measured after 72 hrs by CCK8 assay; assay type: cell-based; conditions: MRC5, 72 h
How it was run: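 MRC-5 cells grown in MEM with 10% FBS, NEAA, 5% CO2 at 37 °C; seeded 7000 cells/well, treated at several concentrations for 72 h. Viability by CCK-8 absorbance at 450 nm, expressed as % of vehicle-treated cells; IC50 reported as mean ± SD.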

[7] = tested on: Rattus norvegicus; test: Neuroprotective activity in iv dosed Sprague-Dawley rat model of middle cerebral artery occlusion-induced ischemia-reperfusion injury assessed as concentration required to reduce infarction volume to < 26% by TTC staining based assay; assay type: functional; how it was run: as §1
[8] = Half life in mouse liver microsomes at 1 uM in presence of NADPH by LC-MS/MS analysis; assay type: ADME, Microsome
[9] = tested on: SH-SY5Y; test: (§2) Neuroprotective activity against oxygen-glucose deprivation-induced apoptosis in human SH-SY5Y cells assessed as viable cells at 4 uM preincubated for 2 hrs followed by OGD-challenge and measured after 24 hrs by Annexin V-FITC/propidium iodide staining-based flow cytometric method (reference value: 48.2%); assay type: functional; conditions: read-out: Activity
[10] = tested on: SH-SY5Y; test: as §2, with “early apoptotic” for “viable”, “17.1%)” for “48.2%)”; assay type: functional
[11] = tested on: SH-SY5Y; test: as §2, with “late apoptotic” for “viable”, “28.2%)” for “48.2%)”; assay type: functional
[12] = tested on: SH-SY5Y; test: as §2, with “necrotic” for “viable”, “6.46%)” for “48.2%)”; assay type: functional
[13] = tested on: SH-SY5Y; test: Neuroprotective activity against oxygen-glucose deprivation-induced morphological changes in human SH-SY5Y cells assessed as suppression of neurite disappearance […] and measured after 24 hrs by microscopic analysis; assay type: functional, cell-based
[14] = tested on: SH-SY5Y; test: Neuroprotective activity against oxygen-glucose deprivation-induced morphological changes in human SH-SY5Y cells assessed as suppression of cell shrinkage […] and measured after 24 hrs by microscopic analysis; assay type: functional, cell-based
[15] = tested on: SH-SY5Y; test: Neuroprotective activity against oxygen-glucose deprivation-induced morphological changes in human SH-SY5Y cells assessed as suppression of bright cell body appearance preincubated for 2 hrs followed by OGD-challenge and measured after 24 hrs by microscopic analysis; assay type: functional, cell-based
How it was run: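 SH-SY5Y cells treated immediately before 2 h OGD (glucose/serum-free, hypoxia chamber, 37 °C), then reoxygenated; morphology (neurites, cell body, cell number) inspected by light microscopy 24 h after insult.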

[16] = tested on: HT-22; test: Neuroprotective activity against glutamate-induced cell death in mouse HT22 cells assessed as increase in cell viability up to 4 uM preincubated for 2 hrs followed by glutamate-challenge and measured after 24 hrs by MTT assay; assay type: functional, cell-based
How it was run: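 HT22 mouse hippocampal cells (DMEM, 10% FBS) seeded 5×10^4 cells/ml and grown 12 h. Compound added for 2 h, then 10 mM L-glutamic acid hydrochloride for 24 h. Viability by MTT at 490 nm as % of control; mean ± SD, n = 3.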

[17] = tested on: Rattus norvegicus; test: Neuroprotective activity in Sprague-Dawley rat model of middle cerebral artery occlusion-induced ischemia-reperfusion injury assessed as infarction volume at 1 mg/kg, iv by TTC staining based assay (reference value: 39%); assay type: functional; how it was run: as §1
[18] = tested on: Rattus norvegicus; test: Neuroprotective activity in Sprague-Dawley rat model of middle cerebral artery occlusion-induced ischemia-reperfusion injury assessed as infarction volume at 0.3 mg/kg, iv by TTC staining based assay (reference value: 39%); assay type: functional; how it was run: as §1
[19] = tested on: Rattus norvegicus; test: Neuroprotective activity in Sprague-Dawley rat model of middle cerebral artery occlusion-induced ischemia-reperfusion injury assessed as reduction in disease severity score at 1 mg/kg, iv measured 24 hrs post-reperfusion; assay type: functional, organism-based
How it was run: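 Male Sprague-Dawley rats anesthetized with chloral hydrate (400 mg/kg i.p.); left MCA occluded by intraluminal nylon suture for 2 h, then withdrawn. Compound in 0.9% saline given by tail vein immediately after reperfusion; body temperature held at 37.0 ± 0.5 °C. mNSS scored 24 h later; n = 15–18, mean ± SEM.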

[20] = tested on: SH-SY5Y; test: Neuroprotective activity against oxygen-glucose deprivation-induced morphological changes in human SH-SY5Y cells assessed as increase in cell number added immediately before OGD-challenge and measured after 24 hrs by microscopic analysis

Chain of Voltage-gated inwardly rectifying potassium channel KCNH2 (Q12809 whole entry): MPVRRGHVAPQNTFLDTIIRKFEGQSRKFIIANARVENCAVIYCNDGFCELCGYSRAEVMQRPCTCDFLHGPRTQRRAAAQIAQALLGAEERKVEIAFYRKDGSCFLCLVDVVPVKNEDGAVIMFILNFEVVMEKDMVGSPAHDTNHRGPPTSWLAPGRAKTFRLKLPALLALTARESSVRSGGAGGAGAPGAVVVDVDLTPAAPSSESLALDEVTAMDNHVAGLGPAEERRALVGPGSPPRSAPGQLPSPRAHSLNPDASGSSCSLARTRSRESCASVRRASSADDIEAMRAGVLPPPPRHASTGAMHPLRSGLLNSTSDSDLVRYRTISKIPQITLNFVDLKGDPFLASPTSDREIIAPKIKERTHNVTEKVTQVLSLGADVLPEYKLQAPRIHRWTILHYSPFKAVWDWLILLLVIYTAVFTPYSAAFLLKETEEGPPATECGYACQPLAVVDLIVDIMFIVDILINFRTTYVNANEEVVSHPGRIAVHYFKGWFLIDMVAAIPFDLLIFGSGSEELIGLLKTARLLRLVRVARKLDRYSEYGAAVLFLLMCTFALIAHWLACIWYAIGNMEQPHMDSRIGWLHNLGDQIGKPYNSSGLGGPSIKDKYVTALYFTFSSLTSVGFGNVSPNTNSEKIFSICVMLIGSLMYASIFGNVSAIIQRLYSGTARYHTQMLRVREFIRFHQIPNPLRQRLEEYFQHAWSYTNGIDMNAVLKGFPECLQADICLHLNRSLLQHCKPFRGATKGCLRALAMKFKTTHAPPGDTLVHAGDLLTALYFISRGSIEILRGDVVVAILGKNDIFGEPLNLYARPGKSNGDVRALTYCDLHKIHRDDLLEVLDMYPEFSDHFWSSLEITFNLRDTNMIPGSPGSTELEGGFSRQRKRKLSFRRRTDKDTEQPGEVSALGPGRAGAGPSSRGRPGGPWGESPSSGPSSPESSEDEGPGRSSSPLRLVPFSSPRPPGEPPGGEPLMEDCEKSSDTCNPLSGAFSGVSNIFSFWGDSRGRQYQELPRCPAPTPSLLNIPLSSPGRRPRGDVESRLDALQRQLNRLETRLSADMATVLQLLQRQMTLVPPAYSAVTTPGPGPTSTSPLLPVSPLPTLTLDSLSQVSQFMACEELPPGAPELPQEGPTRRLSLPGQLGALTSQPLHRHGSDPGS

Structure (SMILES): Cc1cc(C2CCCCC2)n(O)c(=O)c1.NCCO [CICLOPIROX OLAMINE]
- solubility ([1]; buffer, 24 h): 6.82 mg/mL
- Activity [2]: <=80%
- Activity [3]: 26%
- IC50 [4]: > 40 µM
- IC50 [5]: > 100 µM
- IC50 [6]: 23.5 µM
- Activity [7]: 3 mg/kg
- half-life at 1 µM [8]: 0.886 h

Structure (SMILES): Cc1cc([C@@H]2C[C@@H]3CC[C@H]2C3)n(O)c(=O)c1.NCCO
- solubility at 24 h [1]: 10.9 mg/mL
- viability at 4 µM [9]: 69.8%
- Activity [10]: 9.36%
- Activity [11]: 16%
- Activity [12]: 4.87%
- Activity [13]: Active
- Activity [14]: Active
- Activity [15]: Active
- Activity [16]: Active
- Activity [2]: <=80%
- Activity [17]: 23%
- Activity [18]: 25%
- Activity [19]: Active
- IC50 [4]: > 40 µM
- IC50 [5]: > 100 µM
- IC50 [6]: 23.6 µM
- Activity [7]: 0.3 mg/kg
- half-life at 1 µM [8]: 1.53 h
- Activity [20]: Active
